Measured values taken from ChEMBL document CHEMBL5058577, “EUbOPEN Chemogenomics Library 2 (Multiplex)” (2022).

System: Fibroblast
Experiment: Multiplex assay against human fibroblast
Format: toxicity, cell-based
Outline: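 With compound added, live cells were imaged on a CQ1 microscope at 37°C and 5% CO2; staining with Hoechst33342, BioTracker Green Microtubule Cytoskeleton Dye, MitoTracker Red and Annexin V Alexa Fluor 680 had been done at seeding. The CellPathfinder machine-learning gating scheme split cells into Hoechst high-intensity objects or normal cells, normal cells into healthy, pyknosed or fragmented nuclei, and pyknosed cells into mitotic or apoptotic. The tubulin, mitochondrial-mass and membrane-permeability phenotypes are per cents of healthy-nucleus cells.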

[1] = 12 h, 1 µM, compound concentration 1 uM, replicate 1
[2] = 12 h, 1 µM, compound concentration 1 uM, replicate 2
[3] = 12 h, 10 µM, compound concentration 10 uM, replicate 1
[4] = 12 h, 10 µM, compound concentration 10 uM, replicate 2
[5] = 24 h, 1 µM, compound concentration 1 uM, replicate 1
[6] = 24 h, 1 µM, compound concentration 1 uM, replicate 2
[7] = 24 h, 10 µM, compound concentration 10 uM, replicate 1
[8] = 24 h, 10 µM, compound concentration 10 uM, replicate 2
[9] = 48 h, 1 µM, compound concentration 1 uM, replicate 1
[10] = 48 h, 1 µM, compound concentration 1 uM, replicate 2
[11] = 48 h, 10 µM, compound concentration 10 uM, replicate 1
[12] = 48 h, 10 µM, compound concentration 10 uM, replicate 2

## N#Cc1c(N)nc(SCc2csc(-c3ccc(Cl)cc3)n2)c(C#N)c1-c1ccc(OCCO)cc1 [CAPADENOSON]
[1]
  Population Apoptotic (%): 43%
  Population Fragmented Nuclei (%): 8%
  Population Healthy Nuclei (%): 80%
  Population Hoechst High Intensity Objects (%): 2%
  Population Membrane Permeable-Phenotype (%): 0%
  Population Mitochondria Different-Phenotype (%): 10%
  Population Mitotic Cells (%): 56%
  Population Normal (%): 97%
  Population Pyknosed Nuclei (%): 11%
  Population Tubulin-Different-Phenotype (%): 38%
  Total Cell Count: 139
[2]
  Population Apoptotic (%): 27%
  Population Fragmented Nuclei (%): 30%
  Population Healthy Nuclei (%): 43%
  Population Hoechst High Intensity Objects (%): 1%
  Population Membrane Permeable-Phenotype (%): 5%
  Population Mitochondria Different-Phenotype (%): 11%
  Population Mitotic Cells (%): 72%
  Population Normal (%): 98%
  Population Pyknosed Nuclei (%): 25%
  Population Tubulin-Different-Phenotype (%): 55%
  Total Cell Count: 157
[3]
  Population Apoptotic (%): 31%
  Population Fragmented Nuclei (%): 23%
  Population Healthy Nuclei (%): 50%
  Population Hoechst High Intensity Objects (%): 1%
  Population Membrane Permeable-Phenotype (%): 0%
  Population Mitochondria Different-Phenotype (%): 10%
  Population Mitotic Cells (%): 68%
  Population Normal (%): 98%
  Population Pyknosed Nuclei (%): 25%
  Population Tubulin-Different-Phenotype (%): 80%
  Total Cell Count: 172
[4]
  Population Apoptotic (%): 41%
  Population Fragmented Nuclei (%): 41%
  Population Healthy Nuclei (%): 29%
  Population Hoechst High Intensity Objects (%): 8%
  Population Membrane Permeable-Phenotype (%): 20%
  Population Mitochondria Different-Phenotype (%): 14%
  Population Mitotic Cells (%): 58%
  Population Normal (%): 91%
  Population Pyknosed Nuclei (%): 29%
  Population Tubulin-Different-Phenotype (%): 97%
  Total Cell Count: 128
[5]
  Population Apoptotic (%): 72%
  Population Fragmented Nuclei (%): 11%
  Population Healthy Nuclei (%): 80%
  Population Hoechst High Intensity Objects (%): 1%
  Population Membrane Permeable-Phenotype (%): 0%
  Population Mitochondria Different-Phenotype (%): 5%
  Population Mitotic Cells (%): 27%
  Population Normal (%): 98%
  Population Pyknosed Nuclei (%): 8%
  Population Tubulin-Different-Phenotype (%): 34%
  Total Cell Count: 139
[6]
  Population Apoptotic (%): 48%
  Population Fragmented Nuclei (%): 35%
  Population Healthy Nuclei (%): 44%
  Population Hoechst High Intensity Objects (%): 4%
  Population Membrane Permeable-Phenotype (%): 6%
  Population Mitochondria Different-Phenotype (%): 20%
  Population Mitotic Cells (%): 51%
  Population Normal (%): 95%
  Population Pyknosed Nuclei (%): 20%
  Population Tubulin-Different-Phenotype (%): 71%
  Total Cell Count: 148
[7]
  Population Apoptotic (%): 38%
  Population Fragmented Nuclei (%): 26%
  Population Healthy Nuclei (%): 52%
  Population Hoechst High Intensity Objects (%): 2%
  Population Membrane Permeable-Phenotype (%): 0%
  Population Mitochondria Different-Phenotype (%): 26%
  Population Mitotic Cells (%): 61%
  Population Normal (%): 97%
  Population Pyknosed Nuclei (%): 20%
  Population Tubulin-Different-Phenotype (%): 67%
  Total Cell Count: 179
[8]
  Population Apoptotic (%): 41%
  Population Fragmented Nuclei (%): 43%
  Population Healthy Nuclei (%): 28%
  Population Hoechst High Intensity Objects (%): 6%
  Population Membrane Permeable-Phenotype (%): 17%
  Population Mitochondria Different-Phenotype (%): 25%
  Population Mitotic Cells (%): 58%
  Population Normal (%): 93%
  Population Pyknosed Nuclei (%): 27%
  Population Tubulin-Different-Phenotype (%): 94%
  Total Cell Count: 131
[9]
  Population Apoptotic (%): 88%
  Population Fragmented Nuclei (%): 16%
  Population Healthy Nuclei (%): 77%
  Population Hoechst High Intensity Objects (%): 2%
  Population Membrane Permeable-Phenotype (%): 0%
  Population Mitochondria Different-Phenotype (%): 7%
  Population Mitotic Cells (%): 11%
  Population Normal (%): 97%
  Population Pyknosed Nuclei (%): 6%
  Population Tubulin-Different-Phenotype (%): 37%
  Total Cell Count: 147
[10]
  Population Apoptotic (%): 69%
  Population Fragmented Nuclei (%): 38%
  Population Healthy Nuclei (%): 43%
  Population Membrane Permeable-Phenotype (%): 6%
  Population Mitochondria Different-Phenotype (%): 12%
  Population Mitotic Cells (%): 30%
  Population Pyknosed Nuclei (%): 17%
  Population Tubulin-Different-Phenotype (%): 60%
  Total Cell Count: 151
[11]
  Population Apoptotic (%): 81%
  Population Fragmented Nuclei (%): 32%
  Population Healthy Nuclei (%): 53%
  Population Hoechst High Intensity Objects (%): 2%
  Population Membrane Permeable-Phenotype (%): 0%
  Population Mitochondria Different-Phenotype (%): 32%
  Population Mitotic Cells (%): 18%
  Population Normal (%): 97%
  Population Pyknosed Nuclei (%): 14%
  Population Tubulin-Different-Phenotype (%): 78%
  Total Cell Count: 187
[12]
  Population Apoptotic (%): 36%
  Population Fragmented Nuclei (%): 57%
  Population Healthy Nuclei (%): 29%
  Population Hoechst High Intensity Objects (%): 0%
  Population Membrane Permeable-Phenotype (%): 11%
  Population Mitochondria Different-Phenotype (%): 30%
  Population Mitotic Cells (%): 63%
  Population Normal (%): 100%
  Population Pyknosed Nuclei (%): 13%
  Population Tubulin-Different-Phenotype (%): 95%
  Total Cell Count: 142
